Data taken from ChEMBL document CHEMBL1275442, “Pharmacokinetics and tissue distribution of anidulafungin in rats” (Antimicrob Agents Chemother, 2008).

Legend:
[1] = system: Zone of skin; experiment: Drug level in Long Evans rat skin assessed as radioactivity per gram of tissue at 5 mg/kg, iv administered as single bolus dose measured 6 hrs postdose by autoradiography; assay type: ADME, organism-based; set-up: dose 5 mg/kg, route intravenous; settings: in vivo
How it was run: (§1)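 Male pigmented Long Evans (HsdBlu:LE) rats, 7.5 weeks old and 202 to 217 g, got a single iv dose of [14C]anidulafungin at 5 mg/kg. One rat per time point (0.5, 6, 12, 24, 72, 168 h) was euthanised by isoflurane and cardiac-puncture exsanguination. Sagittal whole-body sections were quantified by phosphorimaging. Samples were thickness-corrected, and concentrations (μg eq/g) were interpolated from least-squares standard curves.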

[2] = system: Rattus norvegicus; experiment: Volume of distribution in F344 rat assessed as total compound-derived radioactivity at 5 mg/kg, iv administered as single bolus dose; assay type: ADME, organism-based; set-up: dose 5 mg/kg, route intravenous; settings: in vivo
How it was run: (§2)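 Male F344 rats, 10 to 11 weeks old and 223.6 to 243.8 g, got one iv dose of [14C]anidulafungin at 5 mg/kg over about 5 min. Blood, CSF, kidney, liver, lung, quadriceps, spleen and skin were sampled predose and at 0.083 to 72 h, 3 rats per time. Total radioactivity (parent plus metabolites) was measured by liquid scintillation counting. Parameters were noncompartmental, from a composite mean profile.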

[3] = system: Cerebrum; experiment: Drug level in Long Evans rat cerebrum assessed as radioactivity per gram of tissue at 5 mg/kg, iv administered as single bolus dose measured 72 hrs postdose by autoradiography; assay type: ADME, organism-based; set-up: dose 5 mg/kg, route intravenous; settings: in vivo
How it was run: (§3)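 Male pigmented Long Evans (HsdBlu:LE) rats, 7.5 weeks old, 202 to 217 g, single iv [¹⁴C]anidulafungin; one rat per sampling time. Euthanized by isoflurane and cardiac-puncture exsanguination. Sagittal whole-body sections quantified by phosphorimaging autoradiography, single samples corrected for section thickness across multiple sections per tissue. Concentrations (μg eq/g drug-derived radioactivity) interpolated from least-squares standard curves per scan.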

[4] = system: Kidney; experiment: Drug level in Long Evans rat kidney assessed as high disposition of radioactivity per gram of tissue at 5 mg/kg, iv administered as single bolus dose measured 168 hrs postdose by autoradiography; assay type: ADME, organism-based; set-up: dose 5 mg/kg, route intravenous; settings: in vivo; how it was run: as §3
[5] = system: Cerebrum; experiment: Drug level in Long Evans rat cerebrum assessed as radioactivity per gram of tissue at 5 mg/kg, iv administered as single bolus dose measured 168 hrs postdose by autoradiography; assay type: ADME, organism-based; set-up: dose 5 mg/kg, route intravenous; settings: in vivo; how it was run: as §3
[6] = Drug level in Long Evans rat eye assessed as radioactivity per gram of tissue at 5 mg/kg, iv administered as single bolus dose measured 6 hrs postdose by autoradiography; assay type: ADME, organism-based; set-up: dose 5 mg/kg, route intravenous; settings: in vivo; how it was run: as §3
[7] = system: Kidney; experiment: Drug level in Long Evans rat kidney assessed as low disposition of radioactivity per gram of tissue at 5 mg/kg, iv administered as single bolus dose measured 12 hrs postdose by autoradiography; assay type: ADME, organism-based; set-up: dose 5 mg/kg, route intravenous; settings: in vivo; how it was run: as §3
[8] = system: Spleen; experiment: AUC (0 to infinity) in F344 rat spleen at 5 mg/kg, iv administered as single bolus dose; assay type: ADME, organism-based; set-up: time infinity, dose 5 mg/kg, route intravenous; settings: in vivo
How it was run: (§4)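 Male F344 rats, 10–11 weeks, 223.6–243.8 g, given one IV dose of [¹⁴C]anidulafungin, 5 mg/kg, over about 5 min. Tissues and blood sampled at 0.083–72 h (n = 3 rats per time). Parent drug measured by HPLC; LLOQ/ULOQ were 20/5,120 ng/ml for plasma and 220/56,320 ng/g for tissue. Noncompartmental parameters taken from the composite mean profile.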

[9] = system: Plasma; experiment: AUC (0 to 24 hrs) in F344 rat plasma assessed as total compound-derived radioactivity per gram of tissue at 5 mg/kg, iv administered as single bolus dose […]; assay type: ADME, organism-based; set-up: time < 24 hr, dose 5 mg/kg, route intravenous; settings: in vivo
How it was run: (§5)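 Same F344 study: single 5 mg/kg IV [¹⁴C]anidulafungin given over about 5 min. Total drug-derived radioactivity (parent plus metabolites) counted by liquid scintillation, in […]. Noncompartmental analysis of the composite mean profile.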

[10] = system: Kidney; experiment: Drug level in Long Evans rat kidney assessed as low disposition of radioactivity per gram of tissue at 5 mg/kg, iv administered as single bolus dose measured 6 hrs postdose by autoradiography; assay type: ADME, organism-based; set-up: dose 5 mg/kg, route intravenous; settings: in vivo; how it was run: as §3
[11] = system: Spleen; experiment: Drug level in Long Evans rat spleen assessed as radioactivity per gram of tissue at 5 mg/kg, iv administered as single bolus dose measured 24 hrs postdose by autoradiography; assay type: ADME, organism-based; set-up: dose 5 mg/kg, route intravenous; settings: in vivo; how it was run: as §1
[12] = system: Cerebrospinal fluid; experiment: AUC (0 to infinity) in F344 rat cerebrospinal fluid assessed as total compound-derived radioactivity per gram of tissue at 5 mg/kg, iv administered as single bolus dose […]; assay type: ADME, organism-based; set-up: time infinity, dose 5 mg/kg, route intravenous; settings: in vivo; how it was run: as §5
[13] = system: Kidney; experiment: Tmax in F344 rat kidney assessed as total compound-derived radioactivity at 5 mg/kg, iv administered as single bolus dose […]; assay type: ADME, organism-based; set-up: dose 5 mg/kg, route intravenous; settings: in vivo; how it was run: as §2
[14] = system: Zone of skin; experiment: Drug level in Long Evans rat skin assessed as radioactivity per gram of tissue at 5 mg/kg, iv administered as single bolus dose measured 24 hrs postdose by autoradiography; assay type: ADME, organism-based; set-up: dose 5 mg/kg, route intravenous; settings: in vivo; how it was run: as §1
[15] = system: Spleen; experiment: Drug level in Long Evans rat spleen assessed as radioactivity per gram of tissue at 5 mg/kg, iv administered as single bolus dose measured 0.5 hrs postdose by autoradiography; assay type: ADME, organism-based; set-up: dose 5 mg/kg, route intravenous; settings: in vivo; how it was run: as §1
[16] = system: Kidney; experiment: Drug level in Long Evans rat kidney assessed as low disposition of radioactivity per gram of tissue at 5 mg/kg, iv administered as single bolus dose measured 168 hrs postdose by autoradiography; assay type: ADME, organism-based; set-up: dose 5 mg/kg, route intravenous; settings: in vivo; how it was run: as §3
[17] = system: Lung; experiment: AUC (0 to infinity) in F344 rat lung at 5 mg/kg, iv administered as single bolus dose; assay type: ADME, organism-based; set-up: time infinity, dose 5 mg/kg, route intravenous; settings: in vivo; how it was run: as §4
[18] = system: Lung; experiment: Drug level in Long Evans rat lung assessed as radioactivity per gram of tissue at 5 mg/kg, iv administered as single bolus dose measured 168 hrs postdose by autoradiography; assay type: ADME, organism-based; set-up: dose 5 mg/kg, route intravenous; settings: in vivo; how it was run: as §3
[19] = Tmax in F344 rat lung at 5 mg/kg, iv administered as single bolus dose by HPLC method; assay type: ADME, organism-based; set-up: dose 5 mg/kg, route intravenous
How it was run: (§6)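 F344 males, 10 to 11 weeks old and 223.6 to 243.8 g, got a single 5 mg/kg iv dose of [14C]anidulafungin over about 5 min. Plasma and tissues were collected predose and at 0.083 to 72 h, n = 3 per time point. Parent drug was quantified by HPLC-UV, with LLOQ/ULOQ of 20/5,120 ng/ml in plasma and 220/56,320 ng/g in tissue. Noncompartmental parameters came from a composite mean concentration-time profile.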

[20] = system: Liver; experiment: Drug level in Long Evans rat liver assessed as high disposition of radioactivity per gram of tissue at 5 mg/kg, iv administered as single bolus dose measured 0.5 hrs postdose by autoradiography; assay type: ADME, organism-based; set-up: dose 5 mg/kg, route intravenous; settings: in vivo; how it was run: as §3
[21] = system: Kidney; experiment: Drug level in Long Evans rat kidney assessed as high disposition of radioactivity per gram of tissue at 5 mg/kg, iv administered as single bolus dose measured 72 hrs postdose by autoradiography; assay type: ADME, organism-based; set-up: dose 5 mg/kg, route intravenous; settings: in vivo; how it was run: as §3
[22] = system: Kidney; experiment: Drug level in Long Evans rat kidney assessed as high disposition of radioactivity per gram of tissue at 5 mg/kg, iv administered as single bolus dose measured 0.5 hrs postdose by autoradiography; assay type: ADME, organism-based; set-up: dose 5 mg/kg, route intravenous; settings: in vivo; how it was run: as §3
[23] = system: Muscle tissue; experiment: Tmax in F344 rat muscle assessed as total compound-derived radioactivity at 5 mg/kg, iv administered as single bolus dose […]; assay type: ADME, organism-based; set-up: dose 5 mg/kg, route intravenous; settings: in vivo; how it was run: as §2
[24] = Tmax in F344 rat skin at 5 mg/kg, iv administered as single bolus dose by HPLC method; assay type: ADME, organism-based, Zone of skin; set-up: dose 5 mg/kg, route intravenous; how it was run: as §6
[25] = system: Liver; experiment: Drug level in Long Evans rat liver assessed as high disposition of radioactivity per gram of tissue at 5 mg/kg, iv administered as single bolus dose measured 6 hrs postdose by autoradiography; assay type: ADME, organism-based; set-up: dose 5 mg/kg, route intravenous; settings: in vivo; how it was run: as §3
[26] = system: Spleen; experiment: Drug level in Long Evans rat spleen assessed as radioactivity per gram of tissue at 5 mg/kg, iv administered as single bolus dose measured 168 hrs postdose by autoradiography; assay type: ADME, organism-based; set-up: dose 5 mg/kg, route intravenous; settings: in vivo; how it was run: as §1

SMILES: CCCCCOc1ccc(-c2ccc(-c3ccc([14C](=O)N[C@H]4C[C@@H](O)[C@@H](O)NC(=O)[C@@H]5[C@@H](O)[C@@H](C)CN5C(=O)[C@H]([C@@H](C)O)NC(=O)[C@H]([C@H](O)[C@@H](O)c5ccc(O)cc5)NC(=O)[C@@H]5C[C@@H](O)CN5C(=O)[C@H]([C@@H](C)O)NC4=O)cc3)cc2)cc1 [14C-ANIDULAFUNGIN]
- Drug uptake [1]: 5.39 ugequiv
- Vd [2]: 0.2 L/kg
- Drug uptake [3]: 0.47 ugequiv
- Drug uptake [4]: 2.57 ugequiv
- Drug uptake [5]: 0.6 ugequiv
- Drug uptake [6]: 1.74 ugequiv
- Drug uptake [7]: 7.54 ugequiv
- AUC [8]: 567.95 µg·h/g
- AUC [9]: 131.77 ugequiv.hr/g
- Drug uptake [10]: 8.45 ugequiv
- Drug uptake [11]: 10.25 ugequiv
- AUC [12]: 0.95 ugequiv.hr/g
- Tmax [13]: 30 min
- Drug uptake [14]: 3.5 ugequiv
- Drug uptake [15]: 20.67 ugequiv
- Drug uptake [16]: 0.7 ugequiv
- AUC [17]: 638.21 µg·h/g
- Drug uptake [18]: 0.96 ugequiv
- Tmax [19]: 4.98 min
- Drug uptake [20]: 11.79 ugequiv
- Drug uptake [21]: 7.32 ugequiv
- Drug uptake [22]: 18.09 ugequiv
- Tmax [23]: 30 min
- Tmax [24]: 30 min
- Drug uptake [25]: 29.1 ugequiv
- Drug uptake [26]: 1.53 ugequiv
